The values below come from ChEMBL document CHEMBL4808224, “Rational Design of Original Fused-Cycle Selective Inhibitors of Tryptophan 2,3-Dioxygenase” (J Med Chem, 2021).

Data set [1] in a line: Cytotoxicity against mouse P815B cells incubated for 2 to 4 hrs by MTS assay. It is filed as cell-based, P815. The following applies: time 2-4 hrs, read-out: LD50 (the source's name). The method, boiled down: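 1 × 10⁵ cells per well in DMEM; MTS with PMS, diluted in PBS, added to the wells; incubated 2–4 h at 37 °C; absorbance read at 490 nm.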
For orientation: Tetrazolium assays rely on reduction of a dye to a coloured formazan, in cell work by metabolically active cells.

Data set [2] is described as follows: Metabolic stability in liver microsomes (unknown origin) assessed as half life at 10 uM by UPLC analysis. It is filed as ADME, Microsome. On the technique in general: Liver microsomes are vesicles of endoplasmic reticulum, rich in cytochrome P450 enzymes.
The target in data set [3] is Indoleamine 2,3-dioxygenase 1 (Homo sapiens) (UniProt P14902). Description: Inhibition of human IDO1 assessed as reduction in kynurenine production at 100 uM using tryptophan as substrate by enzymatic assay.
A short description of data set [4]: Cysteamine reactivity assessed as aromatic signals at 1 mM measured after 30 mins by LC-MS/MS analysis. It is filed as physicochemical. The following applies: 0.5 h, 1000 µM.
For data set [5], the target named is Indoleamine 2,3-dioxygenase 1 (Homo sapiens) (UniProt P14902). Briefly: Inhibition of human IDO1 assessed as reduction in kynurenine production at 100 uM using tryptophan as substrate by cellular assay.
Data set [6] can be described thus: Cysteamine reactivity assessed as aromatic signals at 1 mM measured after 30 mins by 1H NMR spectroscopy. The following applies: 0.5 h, 1000 µM. It is filed as physicochemical.
Data set [7] can be described thus: Toxicity in mouse P815 cells assessed as cell cycle distribution at > 100 uM measured after 6 to 12 hrs by propidium iodide DNA staining based flow cytometry. The following applies: time 6-12 hrs. (In general: A flow cytometer gives signals particle by particle.)
Data set [8] addresses Tryptophan 2,3-dioxygenase (Homo sapiens, UniProt P48775). Description: Inhibition of human TDO2 expressed in HEK293E cells assessed as reduction in N-formylkynurenine formation using tryptophan as substrate measured after 24 hrs by HPLCC based UV spectrometry. It is filed as cell-based, HEK2936E.

The source made the active and inactive calls. The calls are words filed in the database; no cut-off is given here.

Sequence of Indoleamine 2,3-dioxygenase 1 (Homo sapiens) (P14902 whole entry, looked up): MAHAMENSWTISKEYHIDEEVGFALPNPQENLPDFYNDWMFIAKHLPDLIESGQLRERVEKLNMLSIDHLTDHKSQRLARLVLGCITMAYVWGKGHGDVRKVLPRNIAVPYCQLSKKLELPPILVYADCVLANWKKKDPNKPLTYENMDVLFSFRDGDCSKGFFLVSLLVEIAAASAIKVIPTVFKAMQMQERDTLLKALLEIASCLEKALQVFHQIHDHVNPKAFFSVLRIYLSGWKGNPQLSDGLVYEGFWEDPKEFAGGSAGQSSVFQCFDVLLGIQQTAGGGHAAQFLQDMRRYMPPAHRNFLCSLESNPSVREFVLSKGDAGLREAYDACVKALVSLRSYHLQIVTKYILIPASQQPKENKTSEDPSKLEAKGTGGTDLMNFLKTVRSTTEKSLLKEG
Sequence of Tryptophan 2,3-dioxygenase (P48775 whole entry): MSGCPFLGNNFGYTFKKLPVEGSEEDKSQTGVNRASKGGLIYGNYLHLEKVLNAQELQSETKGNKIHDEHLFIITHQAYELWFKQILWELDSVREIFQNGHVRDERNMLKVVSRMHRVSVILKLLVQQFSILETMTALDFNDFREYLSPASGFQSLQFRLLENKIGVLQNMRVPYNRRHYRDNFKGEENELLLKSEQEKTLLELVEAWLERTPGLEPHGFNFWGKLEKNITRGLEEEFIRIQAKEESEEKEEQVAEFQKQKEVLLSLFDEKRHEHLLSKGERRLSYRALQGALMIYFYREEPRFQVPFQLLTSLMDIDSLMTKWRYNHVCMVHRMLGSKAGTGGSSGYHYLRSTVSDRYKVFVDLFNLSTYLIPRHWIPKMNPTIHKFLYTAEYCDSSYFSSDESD

For `c1ccc2c(-c3ccc4ccncc4c3)c[nH]c2c1`, the CC50 in data set [1] was over 20 µM.
As to `FC(F)(F)Cn1nnc2ccc(-c3c[nH]c4ccccc34)cc21`, the half-life – broadly, the time in which the quantity being followed falls by half – at 10 µM in data set [2] stood at 45 min.
Take `Fc1ccc2c(/C=C/c3nnn[nH]3)c[nH]c2c1`: the inhibition entry in data set [3] and in data set [5] was “inactive” in each case. Also, the Drug metabolism entry in data set [4] and in data set [6] was “Metabolite_Detected” throughout. Further, in data set [2], the half-life at 10 µM was over 1440 min. Besides, in data set [1], the CC50 was over 100 µM.
With `c1ccc2c(-c3ccc4cncnc4c3)c[nH]c2c1`, in data set [1], the CC50 is over 100 µM.
On to `O=C1NCC2C=CC(c3c[nH]c4ccccc34)=CC2N1` (stereo not given), for which the CC50 in data set [1] was over 30 µM.
Regarding `Fc1ccc2c(/C=C/c3cccnc3)c[nH]c2c1`, the inhibition entry in data set [3] and in data set [5] was “inactive” in each case. Moreover, the CC50 in data set [1] is over 80 µM.
On to `c1ccc2c(-c3ccc4n[nH]nc4c3)c[nH]c2c1`, for which the Drug metabolism entry in data set [4] and in data set [6] was “Metabolite_Notdetected” throughout. In addition, in data set [7], the Activity result is “Non-Toxic”. Also, the CC50 in data set [1] is over 100 µM.
As to `O=S(=O)(c1ccc(-c2c[nH]c3cc(F)ccc23)cn1)N1CCNCC1`, in data set [8], the IC50 – broadly, the point on the concentration scale where inhibition reaches its midpoint – came to 3.2 µM.
`c1ccc2c(-c3ccc4cnccc4c3)c[nH]c2c1`: in data set [1], the CC50 was over 30 µM.
On the same count and under the same terms, to `c1ccc2c(-c3ccc4ncncc4c3)c[nH]c2c1` belongs over 100 µM.
